These results are taken from ChEMBL document CHEMBL4340573, “New pyrazolopyrimidine derivatives as Leishmania amazonensis arginase inhibitors” (Bioorg Med Chem, 2019).

For data set [1], the system named is Leishmania amazonensis. In words: Antileishmanial activity against Leishmania amazonensis LTB0016 amastigotes assessed as induction of parasite morality at 30 uM incubated for 48 hrs by Alamar blue dye based assay relative to control. It counts as functional. The note with it: LTB0016, 48 h. The procedure, abridged:
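Amastigotes purified by mechanical dissociation in RPMI from paw skin lesions of male Swiss Webster mice 30 days after subcutaneous infection with 10^6 amastigotes. Parasites at 10^6/well exposed 48 h at 32 °C, 5% CO2, with compound up to 30 µM (DMSO ≤0.6% final). Then 24 h with 10% AlamarBlue, OD read at 570-600 nm; pentamidine as reference.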

The target of data set [2] is Arginase (Leishmania amazonensis) (UniProt O96394). Description: Inhibition of recombinant Leishmania amazonensis arginase expressed in Escherichia coli at 100 uM using L-arginine as substrate relative to control. The procedure, abridged: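 Recombinant LaARG was expressed in E. coli. Single-point screen: 100 µM compound with 50 mM L-arginine in 50 mM CHES, pH 9.5. DMSO stocks (70 mM) were diluted to 1 mM in deionized water before assay. Run in triplicate in two independent experiments.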

Data set [3] is described as follows: (§1) Cytotoxicity against Swiss mouse peritoneal macrophages assessed as reduction in cell viability incubated for 48 hrs by MTT assay. It counts as cell-based, Peritoneal macrophage. The conditions noted are these: Swiss, peritoneal macrophages, read-out: LC50. The procedure, abridged: (§2)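 Peritoneal cells harvested in RPMI 96 h after 3% thioglycolate (1 mL) in male Swiss mice (18-20 g). Plated at 10^5 cells/well in RPMI 1640 with 10% FBS and 2 mM glutamine. After 24 h, exposed to compound up to 200 µM, 48 h, 37 °C, 5% CO2. MTT 0.45 mg/mL added for 4 h, OD at 570. LC50 derived; at least 2 runs in triplicate.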

The target in data set [4] is T1, Arginase (Leishmania amazonensis, UniProt O96394). In words: Inhibition of recombinant Leishmania amazonensis arginase expressed in Escherichia coli using L-arginine as substrate. The procedure, abridged: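 Recombinant E. coli-expressed LaARG was run with L-arginine at 25, 50 and 100 mM separately. Inhibitor was 200 to 0.05 µM by 4-fold serial dilution, in triplicate in two independent experiments. IC50 came from nonlinear sigmoidal regression of log dose versus enzyme activity; reported IC50 values are at 50 mM substrate.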

Data set [5] addresses Arginase (Leishmania amazonensis) (UniProt O96394). Description: Competitive inhibition of recombinant Leishmania amazonensis arginase expressed in Escherichia coli using 25 to 100 mM L-arginine levels.
The target is the same in data set [6]. In words: Uncompetitive inhibition of recombinant Leishmania amazonensis arginase expressed in Escherichia coli assessed as dissociation constant for ternary complex enzyme-substrate-inhibitor using L-arginine as substrate by Dixon or Cornish-Bowden plot analysis. The procedure, abridged: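 Kinetics on recombinant LaARG used L-arginine at 25, 50 and 100 mM, each with three inhibitor concentrations. Points are the mean of three independent experiments run in duplicate. Mechanism came from linear-regression Dixon and Cornish-Bowden plots. Kis (ESI complex dissociation constant) was taken from the intersection of lines on the Cornish-Bowden plot.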

The test system of data set [7] is Leishmania amazonensis. Description: Antileishmanial activity against Leishmania amazonensis LTB0016 amastigotes assessed as induction of parasite morality incubated for 48 hrs by Alamar blue dye based assay relative to control. It counts as functional, organism-based. The note with it: LTB0016, 48 h. In a few lines:
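Free amastigotes (LTB0016) were purified by mechanical dissociation in RPMI from paw skin lesions of male Swiss Webster mice 30 days after s.c. infection with 10^6 amastigotes. Parasites at 10^6/well were exposed to compounds up to 30 µM for 48 h at 32 °C in 5% CO2. AlamarBlue (10%) was then added for 24 h at 32 °C and OD read at 570-600 nm. Final DMSO was ≤0.6%.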

Data set [8] concerns the target T1, Arginase. In words: Non-competitive inhibition of Leishmania amazonensis arginase using L-arginine as substrate incubated for 15 mins.
A further data set deals with Peritoneal macrophage. The description is as §1. It counts as cell-based. The conditions noted are these: peritoneal macrophage, 48 h. In a few lines: as §2

Calls of active or inactive are those of the source. The rule behind the calls is not given here.

With `NC(=S)NNc1ncnc2c1cnn2-c1ccc(Cl)cc1`, in the data set with Leishmania amazonensis [1], the mortality at 30 µM lay in the range of 20 to 30%. In addition, in [2], the inhibition was 46%. The CC50 at 48 h in data set [3] is more than 200 µM. In addition, the IC50 at Arginase [4] was more than 100 µM.
Regarding `NC(=S)NNc1ncnc2c1cnn2-c1ccc(C(F)(F)F)cc1`, the mortality at 30 µM with Leishmania amazonensis [1] was 20 to 30%. Further, the inhibition entry in data set [5] is “inactive”. Besides, the K in data set [6] is 29 µM. Also, the inhibition in [2] amounted to 73.8%. For the same molecule, the CC50 at 48 h in data set [3] is more than 200 µM. On Arginase [4], the IC50 was 47 µM.
In the case of `N=C(N)c1ccc(OCCCCCOc2ccc(C(=N)N)cc2)cc1` [PENTAMIDINE], the EC50 in the data set with Leishmania amazonensis [7] came to 0.8 µM. For the same molecule, the CC50 at 48 h in [3] was 17.2 µM.
Take `NC(=S)NNc1ncnc2c1cnn2-c1ccccc1`: in the data set with Leishmania amazonensis [1], the mortality at 30 µM is 20 to 30%. In addition, the inhibition entry in data set [5] is “inactive”. Further, in data set [6], the K worked out at 8.5 µM. Further, the inhibition in data set [2] is 74.3%. Also, in data set [3], the CC50 at 48 h was more than 200 µM. Further, the IC50 on Arginase [4] stood at 12 µM.
As for `Cc1cc(NNC(N)=S)n2nc(C(F)(F)F)nc2n1`, in the data set with Leishmania amazonensis [1], the mortality at 30 µM was 20 to 30%. In data set [6], the K was 17 µM. For the same molecule, in [2], the inhibition worked out at 81%. Also, the CC50 at 48 h in data set [3] is more than 200 µM. Also, on Arginase [8], the IC50 turned out to be 16.5 µM and the Ki came out at 17 µM. The IC50 at Arginase [4] was 16.5 µM.
Regarding `NC(=S)NNc1ncnc2c1cnn2-c1ccc(F)cc1`, the mortality at 30 µM with Leishmania amazonensis [1] was in the range of 20 to 30%. The inhibition in data set [2] worked out at 36.4%. Moreover, the CC50 at 48 h in [3] is more than 200 µM. Further, the IC50 at Arginase [4] is more than 100 µM.
Regarding `Cc1ccc(-n2ncc3c(NNC(N)=S)ncnc32)cc1`, the inhibition in data set [2] was found to be 42.2%. In addition, the LC50 result in the data set with Peritoneal macrophage is reported as “Nd(Insoluble)”. The half-inhibitory concentration (IC50) on Arginase [4] is more than 100 µM.
As for `N#Cc1ccc(-n2ncc3c(NNC(N)=S)ncnc32)cc1`, the inhibition in data set [2] came to 59.8%. Further, the LC50 result with Peritoneal macrophage was “Nd(Insoluble)”. In addition, the IC50 at Arginase [4] was 100 µM.
